Measured values reported in ChEMBL document CHEMBL3124772, “Design, synthesis, and evaluation of conformationally restricted acetanilides as potent and selective β3 adrenergic receptor agonists for the treatment of overactive bladder” (J Med Chem, 2014).
pEC50, pIC50: −log10 of the molar value.

Legend:
[1] = target: Beta-1 adrenergic receptor (Homo sapiens, UniProt P08588); assay: Displacement of [125I]-cyanopindolol from recombinant human beta-1 adrenergic receptor expressed in CHO cell membranes after 1 hr by scintillation counting analysis
Sequence of Beta-1 adrenergic receptor (P08588 whole entry): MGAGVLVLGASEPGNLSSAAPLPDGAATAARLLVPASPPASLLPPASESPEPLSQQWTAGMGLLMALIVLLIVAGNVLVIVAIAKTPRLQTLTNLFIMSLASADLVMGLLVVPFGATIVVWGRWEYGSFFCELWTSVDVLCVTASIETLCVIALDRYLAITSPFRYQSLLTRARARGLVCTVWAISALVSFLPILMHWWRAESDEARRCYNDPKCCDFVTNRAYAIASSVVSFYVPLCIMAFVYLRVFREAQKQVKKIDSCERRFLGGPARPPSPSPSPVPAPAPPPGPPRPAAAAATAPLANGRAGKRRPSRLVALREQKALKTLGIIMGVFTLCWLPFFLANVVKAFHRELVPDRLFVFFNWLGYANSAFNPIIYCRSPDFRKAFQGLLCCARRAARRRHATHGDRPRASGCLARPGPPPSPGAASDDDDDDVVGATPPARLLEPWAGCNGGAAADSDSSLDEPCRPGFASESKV

[2] = target: T1, Beta-3 adrenergic receptor (Homo sapiens, UniProt P13945); assay: Agonist activity at human beta-3 adrenergic receptor expressed in CHO cells assessed as increase in intracellular cAMP accumulation after 30 mins by time-resolved fluorescence assay; format: functional, cell-based
How it was run: (§1)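 CHO cells stably transfected with cloned β3-AR, harvested after 3 days subculture with enzyme-free dissociation, 6000 cells in HBSS with 5 mM HEPES, 0.1% BSA and 0.6 mM IBMX. Ligand at 10⁻¹⁰ to 10⁻⁵ M final, 30 min room temperature with labeled cAMP antibody; LANCE TR-FRET read after 1 h detection, cAMP from standard curve.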
Target sequence in this assay (P13945 whole entry): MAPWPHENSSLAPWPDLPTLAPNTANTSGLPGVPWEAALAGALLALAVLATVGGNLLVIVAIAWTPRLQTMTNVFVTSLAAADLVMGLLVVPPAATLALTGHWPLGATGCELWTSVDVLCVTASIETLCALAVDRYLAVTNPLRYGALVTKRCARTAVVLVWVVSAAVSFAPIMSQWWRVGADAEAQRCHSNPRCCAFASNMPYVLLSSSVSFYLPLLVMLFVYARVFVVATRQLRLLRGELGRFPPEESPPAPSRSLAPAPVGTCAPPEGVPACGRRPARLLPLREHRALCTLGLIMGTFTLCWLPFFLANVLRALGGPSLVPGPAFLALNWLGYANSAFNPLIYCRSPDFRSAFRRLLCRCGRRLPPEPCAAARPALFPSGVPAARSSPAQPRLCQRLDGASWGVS

[3] = target: T1, Beta-3 adrenergic receptor; assay: Agonist activity at human beta-3 adrenergic receptor expressed in CHO cells assessed as increase in intracellular cAMP accumulation at 10^-10 to 10^-5 M after 30 mins by time-resolved fluorescence assay relative to R-(-)isoproterenol; format: functional, cell-based; how it was run: as §1
Target sequence in this assay (P13945 whole entry, looked up): as the sequence (P13945 whole entry) above

[4] = target: Beta-2 adrenergic receptor (Homo sapiens, UniProt P07550); assay: Displacement of [125I]-cyanopindolol from recombinant human beta-2 adrenergic receptor expressed in CHO cell membranes after 1 hr by scintillation counting analysis
Sequence of Beta-2 adrenergic receptor (P07550 whole entry): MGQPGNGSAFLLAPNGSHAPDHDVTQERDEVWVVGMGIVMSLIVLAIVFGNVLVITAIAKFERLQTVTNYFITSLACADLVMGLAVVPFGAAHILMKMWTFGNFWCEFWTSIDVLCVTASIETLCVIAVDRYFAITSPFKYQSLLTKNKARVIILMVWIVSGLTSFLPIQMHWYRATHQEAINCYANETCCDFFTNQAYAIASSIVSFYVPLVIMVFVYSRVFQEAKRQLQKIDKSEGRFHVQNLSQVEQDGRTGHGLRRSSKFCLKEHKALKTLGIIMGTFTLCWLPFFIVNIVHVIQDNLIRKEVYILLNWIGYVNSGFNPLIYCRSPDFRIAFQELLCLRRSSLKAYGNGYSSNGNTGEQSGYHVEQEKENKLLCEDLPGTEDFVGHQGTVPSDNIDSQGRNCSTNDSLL

[5] = Fraction unbound in Sprague-Dawley rat plasma at 1 mg/kg, iv and 2 mg/kg, po; format: ADME, organism-based; details: Sprague-Dawley, plasma
[6] = Plasma clearance in Sprague-Dawley rat at 1 mg/kg, iv and 2 mg/kg, po; format: ADME, organism-based
[7] = Oral bioavailability in Sprague-Dawley rat at 2 mg/kg; format: ADME, organism-based; details: in vivo
[8] = Half life in Sprague-Dawley rat at 1 mg/kg, iv and 2 mg/kg, po; format: ADME, organism-based; details: in vivo
[9] = Apparent permeability in MDCK2 cells; format: ADME, cell-based, Canis lupus familiaris, MDCK-II; details: dog, MDCK
[10] = Intrinsic clearance in rat liver microsomes; format: ADME; details: read-out: CLH

Structure (SMILES) | pIC50 [1] | pEC50 [2] | Activity [3] [%] | pIC50 [4] | fraction unbound [5] | clearance [6] [mL/min/kg] | bioavailability [7] [%] | half-life [8] [h] | Papp [9] [×10⁻⁶ cm/s] | CLint scaled [10] [mL/min/kg]
Nc1nc2c(s1)CC[C@@H]2C(=O)Nc1ccc(C[C@@H]2CC[C@H]([C@H](O)c3ccccc3)N2)cc1 | < 4.70 | 7.35 | 91 | < 4.70 | – | – | – | – | – | –
Nc1nc2c(s1)CCCC[C@H]2C(=O)Nc1ccc(C[C@@H]2CC[C@H]([C@H](O)c3ccccc3)N2)cc1 | < 4.70 | 8.73 | 70 | < 4.70 | – | – | – | – | – | –
CCc1nc2c(s1)CC[C@H]2C(=O)Nc1ccc(C[C@@H]2CC[C@H]([C@H](O)c3cccnc3)N2)cc1 | < 4.70 | 7.87 | 49 | < 4.70 | – | – | – | – | – | –
O=C(Nc1ccc(C[C@@H]2CC[C@H]([C@H](O)c3ccccc3)N2)cc1)[C@@H]1CCc2scnc21 | < 4.70 | 9.19 | 101 | < 4.70 | 0.1 | 80 | 12 | 1 | 24 | 68
C[C@@H](C(=O)Nc1ccc(C[C@@H]2CC[C@H]([C@H](O)c3cccnc3)N2)cc1)n1cccn1 | < 4.70 | 7.78 | 102 | < 4.70 | – | 34 | 29 | 2 | – | –
O=C(Cn1cccn1)Nc1ccc(C[C@@H]2CC[C@H]([C@H](O)c3cccnc3)N2)cc1 | < 4.70 | 7.12 | 72 | < 4.70 | – | – | – | – | – | –
CCc1nc2c(s1)CC[C@H]2C(=O)Nc1ccc(C[C@@H]2CC[C@H]([C@H](O)c3ccccc3)N2)cc1 | < 4.70 | 8.71 | 37 | < 4.70 | – | – | – | – | – | –
C[C@H](C(=O)Nc1ccc(C[C@@H]2CC[C@H]([C@H](O)c3ccccc3)N2)cc1)c1csc(N)n1 | < 4.70 | 9.17 | 85 | < 4.70 | – | – | – | – | – | –
CC[C@@H](C(=O)Nc1ccc(C[C@@H]2CC[C@H]([C@H](O)c3ccccc3)N2)cc1)c1csc(N)n1 | < 4.70 | 9.08 | 85 | < 4.70 | – | – | – | – | – | –
O=C(Nc1ccc(C[C@@H]2CC[C@H]([C@H](O)c3cccnc3)N2)cc1)[C@@H]1CCc2sc(-c3ccc(F)cc3)nc21 | 4.87 | 8.06 | 15 | 5.61 | – | – | – | – | – | –
O=C(Nc1ccc(C[C@@H]2CC[C@H]([C@H](O)c3ccccc3)N2)cc1)[C@@H]1CCc2sc(-c3ccc(F)cc3)nc21 | 5.36 | 6.73 | 76 | 5.60 | – | – | – | – | – | –
O=C(Nc1ccc(C[C@@H]2CC[C@H]([C@H](O)c3cccnc3)N2)cc1)[C@@H]1CCc2sc(C3CC3)nc21 | < 4.70 | 7.91 | 43 | < 4.70 | – | – | – | – | – | –
CCC[C@@H](C(=O)Nc1ccc(C[C@@H]2CC[C@H]([C@H](O)c3ccccc3)N2)cc1)c1csc(N)n1 | < 4.70 | 9.06 | 66 | < 4.70 | – | – | – | – | – | –
Nc1nc2c(s1)CCC[C@H]2C(=O)Nc1ccc(C[C@@H]2CC[C@H]([C@H](O)c3ccccc3)N2)cc1 | < 4.70 | 9.68 | 103 | < 4.70 | 0.14 | 185 | 0 | 3 | 5 | 63
Nc1nc2c(s1)CC[C@H]2C(=O)Nc1ccc(C[C@@H]2CC[C@H]([C@H](O)c3cccc(Cl)c3)N2)cc1 | < 4.70 | 9.82 | 93 | 5.07 | – | – | – | – | – | –
CC(C)[C@@H](C(=O)Nc1ccc(C[C@@H]2CC[C@H]([C@H](O)c3ccccc3)N2)cc1)c1csc(N)n1 | < 4.70 | 8.80 | 85 | < 4.70 | – | – | – | – | – | –
C[C@@H](C(=O)Nc1ccc(C[C@@H]2CC[C@H]([C@H](O)c3ccccc3)N2)cc1)c1csc(N)n1 | < 4.70 | 9.74 | 84 | < 4.70 | – | – | – | – | – | –
